Converted amounts (≈) assume the structure as drawn. The source made the active and inactive calls. No cut-off for these calls is given here.
How the values were obtained:
[1] = test system: Salmonella typhimurium; assay: Antibacterial activity against Salmonella Typhimurium ATCC 14028 at < 100 ug/mL by agar dilution method; format: functional, organism-based; settings: Salmonella enterica subsp. enterica serovar Typhimurium
In short: (§1)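 Agar dilution on 1 mL Mueller-Hinton agar slants. Compounds were serially two-fold diluted in DMSO (final DMSO ≤2%) to give 10–100 µg/mL in the medium. Bacteria were grown on MHA at 35 °C for 24 h, suspended in 0.86% saline at 1.5 × 10^8 cell/mL (0.5 McFarland), and 1 µL was added per slant. Slants were incubated at 35 °C. Drug-free blank included; each assay run three times; MIC recorded.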

[2] = test system: Proteus mirabilis; assay: Antibacterial activity against Proteus mirabilis ATCC 25933 at < 100 ug/mL by agar dilution method; format: functional, organism-based; in short: as §1
[3] = test system: Staphylococcus aureus; assay: Antibacterial activity against Staphylococcus aureus ATCC 6538P by agar dilution method; format: functional
[4] = test system: Staphylococcus saprophyticus; assay: Antibacterial activity against Staphylococcus saprophyticus ATCC 35552 at < 100 ug/mL by agar dilution method; format: functional, organism-based; in short: as §1
[5] = test system: Streptococcus agalactiae; assay: Antibacterial activity against Streptococcus agalactiae ATCC 13813 at < 100 ug/mL by agar dilution method; format: functional; in short: as §1
[6] = test system: Pseudomonas aeruginosa; assay: Antibacterial activity against Pseudomonas aeruginosa ATCC 27853 at < 100 ug/mL by agar dilution method; format: functional, organism-based; in short: as §1
[7] = test system: Staphylococcus aureus; assay: Antibacterial activity against Staphylococcus aureus ATCC 6538P at < 100 ug/mL by agar dilution method; format: functional, organism-based; in short: as §1
[8] = test system: Bacillus cereus; assay: Antibacterial activity against Bacillus cereus ATCC 14579 at < 100 ug/mL by agar dilution method; format: functional; in short: as §1
[9] = test system: Bacillus subtilis; assay: Antibacterial activity against Bacillus subtilis ATCC 23858 at < 100 ug/mL by agar dilution method; format: functional, organism-based; in short: as §1
[10] = test system: Enterobacter cloacae; assay: Antibacterial activity against Enterobacter cloacae ATCC 35030 at < 100 ug/mL by agar dilution method; format: functional, organism-based; in short: as §1
[11] = test system: Escherichia coli; assay: Antibacterial activity against Escherichia coli ATCC 11775 at < 100 ug/mL by agar dilution method; format: functional, organism-based; in short: as §1
[12] = test system: Mus musculus; assay: Antinociceptive activity in Swiss mouse assessed as inhibition of acetic acid-induced writhing at 10 mg/kg, ip administered 30 mins before acetic acid challenge measured after 20 mins relative to control; format: functional; settings: route intraperitoneal
In short: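 Mice were given 10 mg/kg i.p. in Tween 80/0.9% NaCl (Tween ≤5%) 30 min before i.p. 0.6% acetic acid, at 20–22 °C. Abdominal constrictions plus hind-limb stretching were counted cumulatively over 20 min in individual funnels. Groups of six, randomized and blinded. Inhibition was calculated versus vehicle controls (10 ml/kg i.p.); ANOVA with Dunnett's test.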

[13] = test system: Mus musculus; assay: Antinociceptive activity in Swiss mouse assessed as inhibition of acetic acid-induced abdominal contraction at 0.1 to 100 mg/kg, ip administered 30 mins before acetic acid challenge measured after 20 mins relative to control; format: functional, Abdominal cavity; settings: dose mg/kg 0.1-100; route intraperitoneal
In short: (§2)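 Writhing dose-response in mice: compounds at 0.1–10 mg/kg and standard drugs at 10–100 mg/kg, i.p. in Tween 80/saline, 30 min before i.p. 0.6% acetic acid. Constrictions and stretches were counted for 20 min at 20–22 °C, with six to eight animals per group. ID50 (dose halving the response versus control) was given as geometric mean with 95% confidence limits.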

[14] = test system: Mus musculus; assay: Antinociceptive activity in ip dosed Swiss mouse assessed as inhibition of acetic acid-induced abdominal contraction administered 30 mins before acetic acid challenge measured after 20 mins; format: functional; settings: Abdominal cavity, read-out: ID50 (the source's name); in short: as §2
[15] = organism: Mus musculus; assay: Antinociceptive activity in mouse assessed as inhibition of acetic acid-induced writhing; format: functional; settings: read-out: ID50 (the source's name)
[16] = Toxicity in Artemia salina assessed as mortality after 24 hrs; format: organism-based; settings: in vivo
In short: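 Artemia salina hatched at pH 9.0 (Na2CO3), 25 °C, strong aeration, continuous light (2000 Lux). Phototropic nauplii were collected about 12 h after hatching, and groups of 10 were exposed per well to various compound concentrations for 24 h. Survivors were counted and % deaths calculated.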

[17] = test system: Mus musculus; assay: Ratio of compound to acetyl salicylic acid activity against formalin-induced paw licking activity in Swiss mouse at 10 mg/kg, ip administered 30 mins before formalin challenge measured after 15 to 30 mins; format: functional; settings: route intraperitoneal
[18] = test system: Mus musculus; assay: Ratio of acetyl salicylic acid ID50 to compound ID50 for inhibition of acetic acid-induced abdominal contraction in ip dosed Swiss mouse; format: functional, Abdominal cavity
[19] = test system: Mus musculus; assay: Ratio of metamizole ID50 to compound ID50 for inhibition of acetic acid-induced abdominal contraction in ip dosed Swiss mouse; format: functional, Abdominal cavity
[20] = test system: Mus musculus; assay: Antinociceptive activity in Swiss mouse assessed as inhibition of formalin-induced paw licking activity at 10 mg/kg, ip administered 30 mins before formalin challenge measured after 5 mins; format: functional; settings: route intraperitoneal
In short: (§3)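 Formalin test in mice pretreated i.p. with vehicle or 10 mg/kg test agent 30 min before formalin injection. Animals were acclimatized 5 min in a glass cylinder with an angled mirror. Licking time was recorded for the early phase (0–5 min) and the late phase (15–30 min) after formalin. Values are mean ± S.E.M.; ANOVA with Dunnett's test.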

[21] = test system: Mus musculus; assay: Antinociceptive activity in Swiss mouse assessed as inhibition of formalin-induced paw licking activity at 10 mg/kg, ip administered 30 mins before formalin challenge measured after 15 to 30 mins; format: functional; settings: route intraperitoneal; in short: as §3

SMILES | Activity [1] | Activity [2] | Activity [4] | Activity [5] | Activity [6] | Activity [7] | Activity [8] | Activity [9] | Activity [10] | Activity [11] | inhibition in vivo at 10 mg/kg [12] | inhibition (INH) [13] | ED50 [14] | also measured
Cc1c(N2C(=O)C(Cl)=C(Cl)C2=O)c(=O)n(-c2ccccc2)n1C | inactive | inactive | inactive | inactive | inactive | inactive | inactive | inactive | inactive | inactive | 99% | 99% | 10.8 µmol/kg | MIC [3]: 250 µg/mL (≈ 710 µM); ED50 [15]: 10.8 µmol/kg
Cc1c(N2C(=O)C(Cl)=C(Nc3ccc(Cl)c([N+](=O)[O-])c3)C2=O)c(=O)n(-c2ccccc2)n1C | inactive | inactive | inactive | inactive | inactive | inactive | inactive | inactive | inactive | inactive | 98.5% | 98.5% | 1.29 µmol/kg | LC50 at 24 h [16]: 94.2 µg/mL (≈ 193 µM); Ratio [17]: 6; Ratio [18]: 103; Ratio [19]: 126; inhibition in vivo at 10 mg/kg [20]: 19.6%; inhibition in vivo at 10 mg/kg [21]: 49%

— ChEMBL document CHEMBL1275265, “Synthesis and biological evaluation of N-antipyrine-4-substituted amino-3-chloromaleimide derivatives” (Eur J Med Chem, 2010)
